Measured values reported in the RNAGym collection of RNA variant scans (doi:10.1038/s41586-018-0170-7).

B1: tRNA (parent)
chain: GUUCCGUUGGCGUAAUGGUAACGCGUCUCCCUCCUAAGGAGAAGACUGCGGGUUCGAGUCCCGUACGGAACG

Variants of: B1
Assay: yeast fitness, log relative to wild type (ln ratio); higher = fitter; tRNA-Arg(CCU), competitive growth, 37 C, 1 M NaCl
How it was run: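 Two independent transformations put a combinatorial tRNA-Arg(CCU) variant library on a HIS3 centromeric plasmid into BY4742 lacking the chromosomal gene. Pools were grown in SC-HIS at 30 °C for 4 generations, then in SC-HIS 1M NaCl at 37 °C for ~6.5 generations (~26.5 h), with three outputs taken per input. Fitness compares a genotype's generations with the wild type's as a natural log ratio. Those generations are OD-scaled log2 output/input frequencies, inverse-variance weighted across replicates, from 125 bp paired-end Illumina counts.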

In order of rising “yeast fitness (ln)” value:
1. G1A G6U C46U C66U A69G C71U  -0.814
2. G1A U2G G6A A43C C66U A69G A70G C71U  -0.612
3. G1A G6U C27U A43C A69G C71U  -0.557
4. U2C G6U C27U C46U C66U A69G A70U C71U  -0.546
5. G1A U2G C27U A43C C66A A70U C71U  -0.499
6. G1A U2G G6U C27U A43C C46U C66U A69G A70G  -0.476
7. G1A U2G G6U C27U C46U A69G A70G  -0.474
8. G1A C27U A43C C46U C66U A69G A70U C71U  -0.448
9. U2G A43C C46U C66A A69G A70U C71U  -0.443
10. G1A A69G A70U C71U  -0.44
11. G6U A43C C46U A69G A70U C71U  -0.438
12. G6A C27U A43C C66U A70G  -0.426
13. G1A G6U C66U C71U  -0.425
14. G1A G6U C27U A43C C46U C66U A69G C71U  -0.423
15. G1A U2G G6U C27U A43C C46U A69G A70U C71U  -0.41
16. U2G G6U C66U A69G A70U  -0.409
17. G1A U2G G6U C27U C66U A69G A70U C71U  -0.407
18. G6U C27U A43C A69G A70G  -0.401
19. G1A U2G G6U A43C C46U C66U A70U C71U  -0.399
20. U2C G6U A43C C46U C66A A69G A70U C71U  -0.396
21. G6U A43C C66A A69G A70U C71U  -0.39
22. U2G G6A A43C C66U C71U  -0.388
23. G1A G6A A43C C66U A70U  -0.374
24. G1A G6U A43C C66U A69G A70G C71U  -0.371
25. G1A G6U C27U A43C C46U C66U A70U  -0.368
26. G1A C27U C66U A69G A70U C71U  -0.364
27. U2G G6U C27U A69G A70G C71U  -0.363
28. G1A U2G G6U C27U A69G A70U  -0.362
29. U2G C27U C46U A69G A70G  -0.355
30. G1A G6U C27U A43C C71U  -0.352
31. U2G G6A C27U A43C C66U A69G C71U  -0.35
32. U2C G6A C66U A69G A70U C71U  -0.343
33. G1A U2G G6A C27U A43C C46U C66U A69G A70G  -0.34
34. A43C A69G A70U C71U  -0.337
35. G6A C66U A69G A70U  -0.335
36. G1A G6U A43C C46U C66A A70U C71U  -0.334
37. G1A G6U A43C C66U C71U  -0.333
38. U2C G6A A43C C46U C66U A69G C71U  -0.332
39. G1A A43C C46U A69G A70U C71U  -0.33
40. U2C G6U A69G A70G C71U  -0.325
41. U2G G6U C27U A43C A69G A70G  -0.322
42. G1A C27U A69G A70G C71U  -0.322
43. G6U C27U C46U A70G C71U  -0.321
44. U2G G6U C27U A43C C66U A70G C71U  -0.316
45. U2G G6U C27U A43C C66A A69G A70U  -0.315
46. G6U C27U A43C C46U C66A A69G A70G C71U  -0.312
47. U2G G6U A43C C46U C66U C71U  -0.309
48. G6A A43C C66U A69G A70U C71U  -0.295
49. U2G C27U A43C C46U A69G A70U C71U  -0.295
50. U2C G6U C27U C46U C66A A70U  -0.29
51. U2G C27U C66U A69G A70G  -0.288
52. G1A U2G G6A A43C C46U C66A A69G A70U C71U  -0.286
53. G6A A43C C46U C66A A70G C71U  -0.286
54. U2G G6A C27U A70U  -0.283
55. U2G C27U C66U A70U C71U  -0.281
56. G1A G6U C27U C46U A70U C71U  -0.278
57. U2G G6A C27U C46U C66U A69G C71U  -0.277
58. G1A G6U A43C C46U C66U C71U  -0.275
59. G6A C27U A43C C46U C66A  -0.269
60. U2G A43C C66U A70U  -0.268
61. G1A U2G G6U C27U C66A A70G  -0.268
62. G1A U2G C27U C66A A69G A70G C71U  -0.265
63. G6U C27U C66U A70U  -0.261
64. G1A U2G G6U C46U C66A A70G  -0.258
65. U2G G6A A43C C66U A69G A70G  -0.257
66. C27U C46U A70G C71U  -0.256
67. U2G G6U C27U C46U A69G  -0.255
68. G6U C27U A43C C46U C66U A70G  -0.255
69. G1A G6A C46U A69G C71U  -0.252
70. U2G A69G A70U C71U  -0.25
71. U2G G6A C27U C66A A69G A70G C71U  -0.249
72. G1A U2G G6U C66U C71U  -0.249
73. G6A C27U A43C C46U A70U C71U  -0.239
74. G6U C46U C66U A69G A70U  -0.235
75. U2C G6A A43C C66U A69G A70U  -0.232
76. U2G G6A C27U A43C C46U C66U A69G A70G  -0.23
77. U2G G6U C27U A43C C46U A70U C71U  -0.228
78. G1A G6U C46U C66A A70G  -0.225
79. U2G G6U A43C C46U A69G C71U  -0.221
80. G6A C27U C46U C66A A69G A70G C71U  -0.221
81. G6A C27U C46U A70U C71U  -0.218
82. G6A C27U C46U C66U A69G A70G C71U  -0.215
83. G1A G6U A70U C71U  -0.213
84. A43C C46U C66U A70U C71U  -0.211
85. U2G G6U C27U A70G  -0.211
86. U2G G6U C27U A43C C46U C66A A70G  -0.21
87. G1A U2C G6U C27U C46U C66U A70G  -0.203
88. G1A G6A A43C C66A A70U  -0.201
89. U2C C46U C66U A70U  -0.2
90. U2G G6A A43C C46U C66U A69G A70G  -0.199
91. U2C G6U C27U C46U A69G A70U  -0.196
92. G1A U2G G6A C27U C46U C66U A70G  -0.194
93. U2G A43C C46U C66A A70U C71U  -0.193
94. U2C A43C C46U C71U  -0.193
95. C27U C66A A69G A70G C71U  -0.191
96. U2C G6U C27U A69G A70G  -0.191
97. G1A U2G G6A C46U C66A A70G C71U  -0.185
98. C27U C66U A70G C71U  -0.183
99. U2C G6U C27U C46U C66U  -0.183
100. G1A U2C G6A C46U C66U A70U  -0.182
101. G1A U2G G6A C46U C66U A69G A70G  -0.18
102. U2G G6A A43C C46U C66U A70U C71U  -0.175
103. U2C G6U C27U A43C C46U C66U A70U  -0.173
104. A43C C46U C66U A69G  -0.172
105. U2G G6U A69G A70G  -0.171
106. G1A A43C C46U C66A A69G A70G  -0.169
107. G6A C66A A69G A70G C71U  -0.163
108. G1A U2G C27U A43C C71U  -0.16
109. G1A U2G C27U C46U C71U  -0.159
110. A43C C66U A70G C71U  -0.156
111. G6A C27U A70G  -0.148
112. G1A C27U A43C C46U A70G  -0.147
113. G1A U2G C27U C46U A70G  -0.144
114. G1A U2C G6A C27U C66U A70U  -0.141
115. G1A U2G G6A A43C C46U A70U C71U  -0.14
116. G1A G6A C27U C66A A70U  -0.139
117. G1A C27U A43C A69G  -0.138
118. U2G C27U C46U C66A A70U C71U  -0.134
119. G1A U2C G6U C27U A70U  -0.134
120. G6A A43C C66U A70G  -0.128
121. G1A U2G C27U A43C C66U  -0.123
122. G1A U2G G6U C46U C66A  -0.122
123. U2C G6A C27U C46U C66U C71U  -0.119
124. U2G G6A C27U A43C A70U  -0.119
125. U2G C46U C66U C71U  -0.115
126. G1A U2C G6U C66A C71U  -0.115
127. U2C A43C C46U A69G C71U  -0.0944
128. A70U C71U  -0.0899
129. G1A U2C G6U C46U C66U C71U  -0.0885
130. G1A U2C G6A A43C A70U C71U  -0.088
131. U2C A43C C66U  -0.0874
132. G6A C27U C46U C66U A70U  -0.0845
133. A43C C46U A69G A70G C71U  -0.0835
134. U2C G6A A70U C71U  -0.0821
135. U2C G6A C71U  -0.0812
136. G1A G6A C46U A70G  -0.0807
137. G1A C46U C66A A70U  -0.0792
138. U2G C27U C66A A70U  -0.0765
139. G1A U2C G6A C27U C46U C66U A69G A70U  -0.0756
140. U2C G6A A43C C66U A69G A70G C71U  -0.072
141. G1A C27U A69G C71U  -0.0706
142. C27U A43C C46U A70U  -0.0673
143. U2C G6A C46U C66A A70U  -0.067
144. U2C G6U C27U A43C C46U C66A A69G A70G  -0.051
145. G1A U2C G6U C27U C66A A70G C71U  -0.0489
146. G6U C27U C46U C66A C71U  -0.0489
147. U2C C46U C66U C71U  -0.0488
148. G1A U2C G6A C27U  -0.0466
149. U2C G6A C46U A70U C71U  -0.0461
150. G1A U2G A43C C46U  -0.042
151. U2C G6U C66U  -0.0417
152. C66A A69G A70G  -0.0347
153. U2C G6A C27U C46U C66U A69G A70G  -0.0335
154. G1A U2C C46U A70U C71U  -0.0299
155. C27U C46U C71U  -0.028
156. U2C G6A C27U C46U C66U A70G  -0.0278
157. A43C A70G  -0.022
158. U2C C27U C46U  -0.0168
159. U2C G6A C46U  -0.0163
160. U2C A43C A69G A70G C71U  -0.0143
161. U2C A43C C46U A69G A70G C71U  -0.00607
162. G1A U2C C71U  -0.00448
163. G1A U2C  -0.00128
164. G6U C66A A70U  -0.0008
165. G1A U2C G6A  0.00615
166. A43C C46U  0.00767
167. U2C G6U C46U C66A A69G A70G  0.0157
